{"source": "ChEMBL document CHEMBL1123493", "about": "“Synthesis and antiviral activity of the carbocyclic analogues of 5-ethyl-2'-deoxyuridine and of 5-ethynyl-2'-deoxyuridine” (1986)", "key": {"Oryctolagus cuniculus [1]": {"species_on_record": "Oryctolagus cuniculus", "assay": "Compound was evaluated for antiviral activity against HSV-2 strain MS in rabbit kidney cells", "type": "functional"}, "Oryctolagus cuniculus [2]": {"species_on_record": "Oryctolagus cuniculus", "assay": "Compound was tested for the inhibition of the replication of herpes simplex virus (HSV-I strain 377) in rabbit kidney cells", "type": "functional"}, "Oryctolagus cuniculus [3]": {"species_on_record": "Oryctolagus cuniculus", "assay": "Compound was evaluated for antiviral activity against Herpes Simplex Virus (HSV-1 strain 377) in rabbit kidney cells", "type": "functional"}, "Oryctolagus cuniculus [4]": {"species_on_record": "Oryctolagus cuniculus", "assay": "Compound was tested for the inhibition of the replication of herpes simplex virus in vero cells of HSV-2 strain MS in rabbit kidney cells", "type": "functional"}, "Vero [5]": {"test_system": "Vero", "assay": "Compound was tested for the inhibition of the replication of herpes simplex virus (HSV-I strain 377) in vero cells in exp. no. 3", "type": "functional", "conditions": "Chlorocebus sabaeus", "outline": "(§1)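 Inhibition of virus-induced cytopathogenic effect was measured in Vero cells infected with TK⁺ HSV-1 strain 377 or TK⁺ HSV-2 strain MS, using a modified Ehrlich method. Activity is given as a virus rating, which weights both the degree of CPE inhibition and the cytotoxicity of the compound. Potency is given as the minimum inhibitory concentration (MIC₅₀).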"}, "Vero [6]": {"test_system": "Vero", "assay": "Compound was evaluated for antiviral activity against Herpes Simplex Virus (HSV-2 strain MS) in vero cells in exp. no. 3", "type": "functional, Chlorocebus sabaeus", "outline": "as §1"}, "Vero [7]": {"test_system": "Vero", "assay": "Compound was evaluated for antiviral activity against Herpes Simplex Virus (HSV-1 strain 377) in vero cells in exp. no. 3", "type": "functional, Chlorocebus sabaeus", "outline": "as §1"}, "Vero [8]": {"test_system": "Vero", "assay": "Compound was tested for the inhibition of the replication of herpes simplex virus (HSV-I strain 377) in vero cells of in exp. no. 2", "type": "functional", "conditions": "Chlorocebus sabaeus", "outline": "as §1"}, "Vero [9]": {"test_system": "Vero", "assay": "Compound was evaluated for antiviral activity against Herpes Simplex Virus (HSV-1 strain 377) in vero cells in exp. no. 1", "type": "functional, Chlorocebus sabaeus", "outline": "as §1"}, "Vero [10]": {"test_system": "Vero", "assay": "Compound was evaluated for antiviral activity against Herpes Simplex virus (HSV-2 strain MS) in exp. no. 1", "type": "functional, Chlorocebus sabaeus"}, "Vero [11]": {"test_system": "Vero", "assay": "Compound was evaluated for antiviral activity against Herpes Simplex virus (HSV-1 strain 377) in exp. no. 2", "type": "functional, Chlorocebus sabaeus"}, "Vero [12]": {"test_system": "Vero", "assay": "Compound was tested for the inhibition of the replication of herpes simplex virus (HSV-2 strain MS) in vero cells in exp. no.1", "type": "functional", "conditions": "Chlorocebus sabaeus", "outline": "as §1"}, "Vero [13]": {"test_system": "Vero", "assay": "Compound was evaluated for antiviral activity against Herpes Simplex virus (HSV-2 strain MS) in exp. no. 2", "type": "functional, Chlorocebus sabaeus"}, "Vero [14]": {"test_system": "Vero", "assay": "Compound was tested for the inhibition of the replication of herpes simplex virus (HSV-2 strain MS) in vero cells in exp. no.2", "type": "functional", "conditions": "Chlorocebus sabaeus", "outline": "as §1"}, "Vero [15]": {"test_system": "Vero", "assay": "Compound was tested for the inhibition of the replication of herpes simplex virus (HSV-I strain 377) in vero cells of in exp. no. 1", "type": "functional", "conditions": "Chlorocebus sabaeus", "outline": "as §1"}, "Vero [16]": {"test_system": "Vero", "assay": "Compound was tested for the inhibition of the replication of herpes simplex virus (HSV-I strain 377) in vero cells in exp. no. 1", "type": "functional", "conditions": "Chlorocebus sabaeus", "outline": "as §1"}, "Vero [17]": {"test_system": "Vero", "assay": "Compound was tested for the inhibition of the replication of herpes simplex virus (HSV-I strain 377) in vero cells in exp. no.1", "type": "functional", "conditions": "Chlorocebus sabaeus", "outline": "as §1"}, "Vero [18]": {"test_system": "Vero", "assay": "Compound was evaluated for antiviral activity against Herpes Simplex Virus (HSV-2 strain MS) in vero cells in exp. no.2", "type": "functional, Chlorocebus sabaeus", "outline": "as §1"}, "Vero [19]": {"test_system": "Vero", "assay": "Compound was evaluated for antiviral activity against Herpes Simplex Virus (HSV-1 strain 377) in vero cells in exp. no.1", "type": "functional, Chlorocebus sabaeus", "outline": "as §1"}, "Vero [20]": {"test_system": "Vero", "assay": "(§2) Compound was tested for the inhibition of the replication of herpes simplex virus (HSV-2 strain MS) in vero cells in exp. No. 2", "type": "functional", "conditions": "Chlorocebus sabaeus", "outline": "as §1"}, "Vero [21]": {"test_system": "Vero", "assay": "Compound was evaluated for antiviral activity against Herpes Simplex Virus (HSV-1 strain 377) in vero cells in exp. No. 2", "type": "functional, Chlorocebus sabaeus", "outline": "as §1"}, "Vero [22]": {"test_system": "Vero", "assay": "Compound was evaluated for antiviral activity against Herpes Simplex Virus (HSV-2 strain MS) in vero cells in exp. No. 2", "type": "functional, Chlorocebus sabaeus", "outline": "as §1"}, "Vero [23]": {"test_system": "Vero", "assay": "Compound was tested for the inhibition of the replication of herpes simplex virus (HSV-I strain 377) in vero cells in exp. No. 2", "type": "functional", "conditions": "Chlorocebus sabaeus", "outline": "as §1"}, "Vero [24]": {"test_system": "Vero", "assay": "as §2", "type": "functional", "conditions": "Chlorocebus sabaeus", "outline": "as §1", "remark": "listed apart in the source"}, "Vero [25]": {"test_system": "Vero", "assay": "Compound was tested for the inhibition of the replication of herpes simplex virus (HSV-2 strain MS) in vero cells in exp. No. 1", "type": "functional", "conditions": "Chlorocebus sabaeus", "outline": "as §1"}, "Vero [26]": {"test_system": "Vero", "assay": "Compound was tested for the inhibition of the replication of herpes simplex virus (HSV-I strain 377) in vero cells of in exp. No. 1", "type": "functional", "conditions": "Chlorocebus sabaeus", "outline": "as §1"}, "Vero [27]": {"test_system": "Vero", "assay": "Compound was evaluated for antiviral activity against Herpes Simplex Virus (HSV-1 strain 377) in vero cells in exp. No. 3", "type": "functional, Chlorocebus sabaeus", "outline": "as §1"}, "Vero [28]": {"test_system": "Vero", "assay": "Compound was tested for the inhibition of the replication of herpes simplex virus (HSV-I strain 377) in vero cells in exp. No. 3", "type": "functional", "conditions": "Chlorocebus sabaeus", "outline": "as §1"}, "Vero [29]": {"test_system": "Vero", "assay": "Compound was tested for the inhibition of the replication of herpes simplex virus (HSV-2 strain MS) in vero cells in exp. No. 3", "type": "functional", "conditions": "Chlorocebus sabaeus", "outline": "as §1"}, "Vero [30]": {"test_system": "Vero", "assay": "Compound was evaluated for antiviral activity against Herpes Simplex Virus (HSV-1 strain 377) in vero cells in exp. No. 1", "type": "functional, Chlorocebus sabaeus", "outline": "as §1"}, "Vero [31]": {"test_system": "Vero", "assay": "Compound was evaluated for antiviral activity against Herpes Simplex Virus (HSV-2 strain MS) in vero cells in exp. No. 1", "type": "functional, Chlorocebus sabaeus", "outline": "as §1"}, "Vero [32]": {"test_system": "Vero", "assay": "Compound was tested for the inhibition of the replication of herpes simplex virus (HSV-I strain 377) in vero cells in exp. No. 1", "type": "functional", "conditions": "Chlorocebus sabaeus", "outline": "as §1"}, "Vero [33]": {"test_system": "Vero", "assay": "Compound was evaluated for antiviral activity against Herpes Simplex Virus (HSV-2 strain MS) in vero cells in exp. No. 3", "type": "functional, Chlorocebus sabaeus", "outline": "as §1"}}, "note": "Values joined by “and” are separate entries in the source; they are usually repeats but may differ in a detail not shown here. Equal entries are not always repeated."}
{"smiles": "Cc1cn([C@@H]2C[C@H](CO)[C@@H](O)C2)c(=O)[nH]c1=O", "values": [{"measurement": "VR", "setting": "Oryctolagus cuniculus [1]", "result": 3.2}, {"measurement": "MIC50", "setting": "Oryctolagus cuniculus [2]", "result": 0.8, "unit": "mg/L"}, {"measurement": "VR", "setting": "Oryctolagus cuniculus [3]", "result": 5.4}, {"measurement": "MIC50", "setting": "Oryctolagus cuniculus [4]", "result": 7, "unit": "mg/L"}]}
{"smiles": "C[Si](C)(C)CCc1cn([C@H]2C[C@H](O)[C@@H](CO)O2)c(=O)[nH]c1=O", "values": [{"measurement": "MIC50", "setting": "Vero [5]", "result": "320 µg/mL and 980 µM"}, {"measurement": "VR", "setting": "Vero [6]", "result": 0.1}, {"measurement": "VR", "setting": "Vero [7]", "result": 0.5}]}
{"smiles": "CC(=O)OC[C@H]1O[C@@H](n2cc(C#C[Si](C)(C)C)c(=O)[nH]c2=O)C[C@@H]1OC(C)=O", "values": [{"measurement": "VR", "setting": "Vero [6]", "result": 0}, {"measurement": "VR", "setting": "Vero [7]", "result": 0}]}
{"smiles": "CCc1cn(C2CC(O)C(CO)C2)c(=O)[nH]c1=O", "note": "(stereo not given)", "values": [{"measurement": "MIC50", "setting": "Vero [8]", "result": "70 µg/mL and 270 µM"}, {"measurement": "VR", "setting": "Vero [9]", "result": 2.4}, {"measurement": "VR", "setting": "Vero [10]", "result": 1.1}, {"measurement": "VR", "setting": "Vero [11]", "result": 2.1}, {"measurement": "MIC50", "setting": "Vero [12]", "result": "230 µg/mL and 890 µM"}, {"measurement": "VR", "setting": "Vero [13]", "result": 1.1}, {"measurement": "MIC50", "setting": "Vero [14]", "result": "180 µg/mL and 700 µM"}, {"measurement": "MIC50", "setting": "Vero [15]", "result": 45, "unit": "mg/L"}, {"measurement": "MIC50", "setting": "Vero [16]", "result": 170, "unit": "µM"}]}
{"smiles": "C#Cc1cn(C2CC(O)C(CO)C2)c(=O)[nH]c1=O", "note": "(stereo not given)", "values": [{"measurement": "MIC50", "setting": "Vero [17]", "result": "250 µg/mL and 990 µM"}, {"measurement": "MIC50", "setting": "Vero [14]", "result": "210 µg/mL and 830 µM"}, {"measurement": "VR", "setting": "Vero [18]", "result": 1.1}, {"measurement": "VR", "setting": "Vero [19]", "result": 0.9}]}
{"smiles": "CCc1cn([C@H]2C[C@H](O)[C@@H](CO)O2)c(=O)[nH]c1=O", "note": "[EDOXUDINE]", "values": [{"measurement": "MIC50", "setting": "Vero [20]", "result": 140, "unit": "µM"}, {"measurement": "VR", "setting": "Vero [21]", "result": 2.3}, {"measurement": "VR", "setting": "Vero [22]", "result": 2.2}, {"measurement": "MIC50", "setting": "Vero [23]", "result": "20 µg/mL and 80 µM"}, {"measurement": "MIC50", "setting": "Vero [24]", "result": 37, "unit": "mg/L"}]}
{"smiles": "Nc1ncnc2c1ncn2[C@@H]1O[C@H](CO)[C@@H](O)[C@@H]1O", "note": "[VIDARABINE]", "values": [{"measurement": "MIC50", "setting": "Vero [25]", "result": "22 µg/mL and 80 µM"}, {"measurement": "MIC50", "setting": "Vero [26]", "result": 18, "unit": "mg/L"}, {"measurement": "VR", "setting": "Vero [27]", "result": 2.4}, {"measurement": "MIC50", "setting": "Vero [28]", "result": "5 µg/mL and 20 µM"}, {"measurement": "MIC50", "setting": "Vero [29]", "result": "24 µg/mL and 90 µM"}, {"measurement": "VR", "setting": "Vero [30]", "result": 2.1}, {"measurement": "VR", "setting": "Vero [31]", "result": 1.7}, {"measurement": "MIC50", "setting": "Vero [32]", "result": 70, "unit": "µM"}, {"measurement": "VR", "setting": "Vero [33]", "result": 1.2}, {"measurement": "VR", "setting": "Vero [21]", "result": 2}, {"measurement": "VR", "setting": "Vero [22]", "result": 1.3}, {"measurement": "MIC50", "setting": "Vero [23]", "result": "15 µg/mL and 60 µM"}, {"measurement": "MIC50", "setting": "Vero [24]", "result": "45 µg/mL and 170 µM"}]}
